Sampled rows, rich in hits. Any-hit rate of the full collection: about 2.6%.
SR-BI DiI inh – blocks mouse SR-BI lipid uptake from DiI-HDL. Q61009. ldlA[mSR-BI] CHO cells, DiI-HDL uptake fluorescence, 3 h. inhibition, % at 12.5 µM. 320,000 compounds, 0.96% hits;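 active = mean replicate inhibition of at least 70% and a set share of replicates each scoring 70 or more; inconclusive = meets just one of the two criteria; inactive = fails both criteria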
Target sequence (Q61009 whole entry, looked up): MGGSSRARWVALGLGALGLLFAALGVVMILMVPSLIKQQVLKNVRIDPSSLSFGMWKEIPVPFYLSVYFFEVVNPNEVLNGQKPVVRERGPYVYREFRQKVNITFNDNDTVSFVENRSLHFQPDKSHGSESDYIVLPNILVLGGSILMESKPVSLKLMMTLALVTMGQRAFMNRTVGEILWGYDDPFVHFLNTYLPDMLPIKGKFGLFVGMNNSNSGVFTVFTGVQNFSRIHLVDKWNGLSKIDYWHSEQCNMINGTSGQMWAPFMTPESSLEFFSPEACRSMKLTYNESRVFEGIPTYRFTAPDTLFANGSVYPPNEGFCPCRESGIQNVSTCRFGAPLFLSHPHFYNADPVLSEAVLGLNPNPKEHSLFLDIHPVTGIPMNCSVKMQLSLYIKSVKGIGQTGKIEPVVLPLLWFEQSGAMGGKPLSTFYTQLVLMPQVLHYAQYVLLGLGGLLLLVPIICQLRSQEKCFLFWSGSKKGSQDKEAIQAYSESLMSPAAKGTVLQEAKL
dFosB activator – enhances mouse delta FosB homodimer DNA binding; 340,000 compounds, 0.99% hits; P13346; activation, % at 25 µM; purified delta FosB, TAMRA-CDK5 oligo fluorescence polarization; percent of positive-control signal above neutral wells;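 active = mean activation above about 17%, with every replicate also reaching it, limit read from the data, passing the limit was not always enough; inconclusive = only one of the two conditions met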
PvdQ inh – blocks Pseudomonas aeruginosa PvdQ acylase activity. purified PvdQ acylase, fluorescence plate reader. inhibition, % at 10 µM. 340,000 compounds, 0.063% hits; in the data active = inhibition above about 30%, passing the limit was not always enough; inconclusive = no clear call, values can overlap the other calls
Xi reactivation – activators of X-chromosome reactivation in mouse fibroblasts; XiGFP mouse fibroblasts, % GFP-positive cells imaging, 3 d; cells co-treated with 5-aza-dC sensitizer; scaled so ellipticine positive control = 100%; activation, % at 7.58 µM; 360,000 compounds, 0.055% hits;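 active = mean normalized replicate activation at least 10% and every replicate at or above 10%; inconclusive = only one of the two criteria met; inactive = mean below 10% and not all replicates reach 10%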
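Assay system: SV40-immortalized XiGFP fibroblast cells, line 68-5-11; buffer or medium: DMEM plus 5-aza-dC sensitizer; compound: one concentration, pinned; timing: compounds 3 days, fix/stain 15 min at room temperature; benchmarks: positive control ellipticine, 6 µM final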
Ecoli rRNA inh – selective bacterial rRNA inhibition in E. coli | GFP signal change (wild-type ribosome), % (test concentration not listed) | E. coli WT GFP vs humanized-ribosome RFP mutants, fluorescence, 24 h; active compounds read low; DMSO median 0, no signal -100 | 350,000 compounds, 1.6% hits;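 active = significant combined selectivity score with lowered wild-type GFP, culture density cut under 30%, mutant RFP and density less affected; inactive = any of these conditions unmet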
SR-BI DiI-HDL act – enhances SR-BI lipid uptake from DiI-HDL; CHO ldlA[mSR-BI] cells, DiI-HDL uptake fluorescence, 3 h; 100 = double the neutral-control signal; activation, % at 12.5 µM; 320,000 compounds, 0.096% hits; AID 504775;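 active = mean replicate activation of at least 60% and every replicate at or above 60%; inconclusive = mean or all-replicate condition met, but not both; inactive = mean below 60% and not all replicates reaching 60%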
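Material: SR-BI-overexpressing, LDLR-lacking CHO cells | Dosing: Single compound concentration, delivered by pin transfer | Probe or stimulus: Labelled HDL, 10 µg/mL | Signal: Bottom-read cell fluorescence after medium removal, ex 550/em 595 nm | Schedule: 3 h, 37 °C | Evaluation: HDL uptake via cellular fluorescence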
HepG2 tox – HepG2 cell cytotoxicity | shares compounds with Ecoli rRNA inh | HepG2 viability, ATP luminescence, 72 h | AID 743480 | 30 tested, under 10 active | activity change, negative = cytotoxicity, unspecified at 26 µM;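 active = compounds whose fitted half-maximal signal-loss concentration is at most twice their highest valid dose; inconclusive = flat curve with 30 to 70% signal loss, or poor fit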
AID977621 – wild-type E. coli growth inhibition versus H69 humanized strain – H69 mutant RFP, wild-type GFP, cherry-pick, dose response; shares compounds with Ecoli rRNA inh; fluorescence, 24 h; activity change, negative = inhibition at 50 µM; 1,900 tested, under 10 active;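 active = Wild-type ribosome reporter drop at least double the humanized mutant ribosome reporter drop, growth loss under a set limit; inconclusive = no clear call, values can overlap the other calls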;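 also: wild-type GFP and H69 mutant RFP strains grown together 50/50 in each well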
AID977628 – growth of wild-type and h24-humanized E. coli strains – h24 mutant RFP vs wild-type GFP, cherry-pick, dose response. shares compounds with Ecoli rRNA inh. E. coli WT GFP strain growth, fluorescence, 24 h. activity change, negative = inhibition at 50 µM. 1,900 tested, under 10 active. AID 977628;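 active = compound lowering the normal-ribosome reporter at least twice as much as the humanized-ribosome reporter, growth loss under a set limit; inconclusive = no clear call, values can overlap the other calls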;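 also: wild-type GFP and h24 humanized RFP strains co-cultured 1 to 1 per well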
Of the large screens only hits and unclear results are named; the others gave an inactive call (follow-up assays come after a bar, where shown).

O=C(O)c1ccccc1Nc1cc(Cl)c2nonc2c1[N+](=O)[O-]	Ecoli rRNA inh -20 | AID977621 inconclusive
O=C(c1ccc(N2CCCCC2)c([N+](=O)[O-])c1)N1CCN(S(=O)(=O)c2ccccc2)CC1	none
COc1ccc(NC(=O)CSc2nnc(Cc3ccccc3)o2)c(OC)c1	Ecoli rRNA inh -24 (no result: Xi reactivation) | AID977621 inactive | AID977628 inactive
COCC(=O)NC1CCCCCC1	none
CCc1ccc2[nH]c(C(=O)Nc3ccc4c(c3)OCO4)cc2c1	Ecoli rRNA inh -26 | AID977621 inactive | AID977628 inconclusive
Cc1nn(-c2ccccc2)c2c1C1(C(=O)N(C)c3ccccc31)C(C#N)=C(N)O2 (stereo not given)	none (no result: Xi reactivation, Ecoli rRNA inh)
c1ccc(-c2nc(-c3cccnc3)cs2)cc1	Ecoli rRNA inh -24 (no result: SR-BI DiI inh, SR-BI DiI-HDL act) | AID977621 inconclusive
COC(=O)c1cccc(CN2C(=O)SC(Nc3ccc(C)cc3)C2=O)c1 (stereo not given)	Ecoli rRNA inh -16 | AID977621 inactive | AID977628 inconclusive
Cc1noc(C)c1S(=O)(=O)N(CC(=O)NCc1ccc2c(c1)OCO2)c1ccc(C(C)C)cc1	none
COc1ccccc1OCc1ccc(C(=O)Nc2ccccc2)cc1	none
CCCn1c(=S)[nH]c2cc(OC)c(OC)cc2c1=O	none (no result: Xi reactivation, Ecoli rRNA inh)
CC(=O)OCC(=O)C1(O)CCC2C3CC(F)C4=CC(=O)CCC4(C)C3C(O)CC21C (stereo not given)	none
CCC(C(=O)NC1CCCC1)n1c(-c2ccnc3ccccc23)nc2ccccc21 (stereo not given)	Ecoli rRNA inh -14 (no result: SR-BI DiI inh, dFosB activator, PvdQ inh, SR-BI DiI-HDL act) | AID977621 inactive | AID977628 inactive
Cc1cccc(C)c1NC(=O)CN(C1CCCCC1)S(C)(=O)=O	none
C/C=C/c1ccc2c(c1)[C@@H]1[C@@H](CCN1S(=O)(=O)c1ccccc1OC)[C@H](CO)N2C	Ecoli rRNA inh -21.3 (no result: SR-BI DiI inh, dFosB activator, PvdQ inh, SR-BI DiI-HDL act) | AID977628 inconclusive
Cc1cc(C)c(C#N)c(N2CCN(c3ccccc3)CC2)n1	Ecoli rRNA inh -26.4 | HepG2 tox inactive
CC(C)(C)CC(=O)Nc1ccccc1N1CCN(c2ccccc2)CC1	Ecoli rRNA inh -19 | AID977621 inactive | AID977628 inactive
Cc1nn2c(C)c(C(=O)Nc3ccccc3)cnc2c1-c1ccccc1	Ecoli rRNA inh -32.2 | AID977621 inactive | AID977628 inactive
c1ccc2c(c1)nc(N1CCCCCC1)c1ccccc12	Ecoli rRNA inh -30.6 | AID977621 inactive
CCOC(=O)C1NN=C(C(=O)c2ccccc2)C1c1ccccc1 (stereo not given)	none
CCc1nnc(NC(=O)CSc2ncc(-c3ccccc3)[nH]2)s1	Ecoli rRNA inh -19.6 (no result: Xi reactivation) | AID977621 inactive | AID977628 inactive
C[C@H](CO)N1C[C@H](C)[C@@H](CN(C)C(=O)CCCN(C)C)OCCCC[C@H](C)Oc2ccc(NC(=O)Nc3cccc4ccccc34)cc2C1=O	none (no result: SR-BI DiI inh, dFosB activator, PvdQ inh, SR-BI DiI-HDL act) | AID977621 inactive | AID977628 inconclusive
COc1ccc2c3c([nH]c2c1)[C@@H](CO)N(C(=O)c1ccncc1)CC31CCN(C(=O)CC2CC2)CC1	none (no result: SR-BI DiI inh, dFosB activator, PvdQ inh, SR-BI DiI-HDL act)
CC1=NN(C(=O)c2ccc(Cn3nc(C)c(Br)c3C)cc2)C(O)(C(F)(F)F)C1 (stereo not given)	none
CNc1nc(-c2ccc([N+](=O)[O-])cc2)cs1	none (no result: Xi reactivation, Ecoli rRNA inh)
COCCCNC(=O)c1ccc(-c2nc3ccccc3nc2-c2ccccc2)cc1	Ecoli rRNA inh -32 (no result: SR-BI DiI inh, dFosB activator, PvdQ inh, SR-BI DiI-HDL act) | AID977621 inactive | AID977628 inactive
O=C(c1ccc(N2CCCCC2)c([N+](=O)[O-])c1)N1CCN(c2ccccn2)CC1	Ecoli rRNA inh -21.1 (no result: SR-BI DiI inh, SR-BI DiI-HDL act) | AID977628 inconclusive
CCOc1cccc2cc(C(N)=O)c(=NCc3ccccc3)oc12	none (no result: Xi reactivation, Ecoli rRNA inh)
O=C(NC1CCCC1)c1ccc([N+](=O)[O-])s1	Ecoli rRNA inh -20 | AID977621 inactive | AID977628 inactive
Oc1ccccc1Oc1ncc(Br)c(Cl)n1	Ecoli rRNA inh -25.1 | AID977628 inactive
Cc1cccc(NC(=O)CCN2CCN(C)CC2)c1	none
CC1CCN(CC(O)COCCC23CC4CC(CC(C4)C2)C3)CC1 (stereo not given)	Ecoli rRNA inh -40 (no result: Xi reactivation) | AID977621 inactive
CC(=O)N(CCC(c1ccco1)C(C)C)Cc1ccc(Cl)cc1 (stereo not given)	none (no result: SR-BI DiI inh, dFosB activator, PvdQ inh, Ecoli rRNA inh, SR-BI DiI-HDL act)
COc1ccc(CN2CCC3CC2c2cc(Cl)ccc23)cc1 (stereo not given)	Ecoli rRNA inh -21 | AID977621 inconclusive | AID977628 inconclusive
Oc1c(/C=N/Nc2cccc3cccnc23)ccc2ccccc12	none (no result: Ecoli rRNA inh)
CCn1ccnc1CN1CCCC(C(=O)c2ccc3cc(OC)ccc3c2)C1 (stereo not given)	Ecoli rRNA inh -33 | AID977621 inactive | AID977628 inactive
O=C(CC(c1ccccc1)c1cc(Br)ccc1O)N1CCCC1 (stereo not given)	Ecoli rRNA inh -20.4 | AID977628 inconclusive
c1cncc(-c2nc3cc4ccccc4cc3[nH]2)c1	Ecoli rRNA inh -26 (no result: Xi reactivation) | AID977621 inactive
O=C1CCCc2ccccc2N1Cc1ccccc1	Ecoli rRNA inh -28 | AID977621 inactive | AID977628 inactive
CN1CCN(c2cc(-c3ccccc3)nc3cc(-c4ccc(F)cc4)nn23)CC1	none (no result: Xi reactivation, Ecoli rRNA inh)
COc1ccc(OC)c(CN2CCCC(C(=O)c3ccccc3SC)C2)c1 (stereo not given)	Ecoli rRNA inh -18 (no result: SR-BI DiI inh, SR-BI DiI-HDL act) | AID977628 inconclusive
COc1cc(C(=O)NCCc2c[nH]c3ccccc23)ccc1OCc1c(C)noc1C	SR-BI DiI inh 83, Ecoli rRNA inh -38 | AID977621 inactive | AID977628 inconclusive
O=C(N=C1SC2CS(=O)(=O)CC2N1c1ccc(F)c(Cl)c1)C1CC1 (stereo not given)	none
CC(C)(C)NC(=O)c1ccc(COc2ccccc2Br)o1	none (no result: Xi reactivation, Ecoli rRNA inh)
O=C(Nc1ccc2oc(-c3ccccc3Cl)nc2c1)c1ncn[nH]1	none (no result: Xi reactivation)
CCOc1ccccc1C(=O)NCC(=O)OCCOc1cccc(Cl)c1	Ecoli rRNA inh -32.9 | AID977621 inactive | AID977628 inactive

Bioassay records from PubChem.
